Columns and labels:
[1] = Apparent clearance in Sprague-Dawley rat plasma at 2 mg/kg, po administered as single dose by LC-MS/MS analysis; format: ADME, organism-based; details: read-out: CL(app) (converted)
Outline: (§1)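 Male SD rats, single dose: 0.5 mg/kg i.v. or 2.0 mg/kg p.o. Vehicle is 5% DMSO, 10% Solutol HS 15 and 85% PBS. Heparinized blood is sampled at 5, 15 and 30 min and at 1, 2, 4, 8 and 24 h after dosing. Plasma is reported in ng/mL and brain in ng/g. F is derived from the p.o. and i.v. arms.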

[2] = AUC (0 to t) in Sprague-Dawley rat brain at 2 mg/kg, po administered as single dose by LC-MS/MS analysis; format: ADME, organism-based; outline: as §1
D(3) dopamine receptor [3] = biological target: T1, D(3) dopamine receptor (Homo sapiens, UniProt P35462); assay: Displacement of [3H]methyl-spiperone from recombinant human D3 receptor expressed in CHO cell membranes after 60 mins by scintillation counting method
T1 sequence (P35462 whole entry): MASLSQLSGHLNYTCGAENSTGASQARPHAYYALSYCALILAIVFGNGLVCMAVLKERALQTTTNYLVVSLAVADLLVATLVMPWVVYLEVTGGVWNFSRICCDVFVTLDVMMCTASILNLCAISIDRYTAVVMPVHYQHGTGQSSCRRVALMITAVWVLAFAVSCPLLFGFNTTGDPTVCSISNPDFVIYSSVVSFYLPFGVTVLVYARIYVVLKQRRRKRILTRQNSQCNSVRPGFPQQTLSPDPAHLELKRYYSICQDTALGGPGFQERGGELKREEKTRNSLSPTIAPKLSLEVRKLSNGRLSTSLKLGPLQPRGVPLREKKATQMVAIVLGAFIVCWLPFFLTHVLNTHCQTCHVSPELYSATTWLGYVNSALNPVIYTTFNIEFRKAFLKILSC

D(2) dopamine receptor [4] = biological target: T2, D(2) dopamine receptor (Homo sapiens, UniProt P14416); assay: Agonist activity at D2 receptor (unknown origin) expressed in CHOK1 cells co-expressing G-alpha 15 by fluo-4 dye based FLIPR assay; format: cell-based, CHO-K1
T2 sequence (P14416 whole entry): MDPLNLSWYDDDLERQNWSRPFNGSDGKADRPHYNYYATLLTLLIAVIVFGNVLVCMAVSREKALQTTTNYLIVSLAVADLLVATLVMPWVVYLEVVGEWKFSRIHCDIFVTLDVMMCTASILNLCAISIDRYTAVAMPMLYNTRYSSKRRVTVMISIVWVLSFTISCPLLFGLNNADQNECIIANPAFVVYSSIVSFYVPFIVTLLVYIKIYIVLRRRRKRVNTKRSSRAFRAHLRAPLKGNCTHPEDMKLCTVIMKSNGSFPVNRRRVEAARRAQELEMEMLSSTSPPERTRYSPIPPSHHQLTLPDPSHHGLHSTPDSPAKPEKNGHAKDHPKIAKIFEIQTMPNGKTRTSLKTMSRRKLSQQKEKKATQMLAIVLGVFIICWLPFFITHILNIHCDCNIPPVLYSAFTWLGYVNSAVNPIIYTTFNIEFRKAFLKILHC

[5] = AUC (0 to t) in Sprague-Dawley rat plasma at 2 mg/kg, po administered as single dose by LC-MS/MS analysis; format: ADME, organism-based; outline: as §1
D(3) dopamine receptor [6] = biological target: T1, D(3) dopamine receptor; assay: Antagonistic activity at D3 receptor (unknown origin) expressed in cell membranes assessed as inhibition of quinpirole-induced response after 40 mins by [35S]GTPgammaS binding assay; format: functional
Outline: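 Membranes (20 mg membrane protein as printed) incubated 40 min at 30 °C in 50 mM Tris pH 7.4, 5 mM MgCl2, 1 mM EDTA, 100 mM NaCl, 1 mM DTT. Mix contained 0.1 nM [35S]GTPγS, GDP, quinpirole as agonist and varied compound concentrations. Nonspecific binding was taken with Gpp(NH)p. Reaction stopped with ice-cold buffer, then GF/C filtration and scintillation counting. Mean IC50 from two experiments, eight concentrations in duplicate.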

[7] = Half life in Sprague-Dawley rat brain at 2 mg/kg, po administered as single dose by LC-MS/MS analysis; format: ADME, organism-based; outline: as §1
[8] = Half life in Sprague-Dawley rat brain at 0.5 mg/kg, iv administered as single dose by LC-MS/MS analysis; format: ADME, organism-based; outline: as §1
[9] = biological target: T3, 5-hydroxytryptamine receptor 1A (Homo sapiens, UniProt P08908); assay: Antagonistic activity at 5-HT1A receptor (unknown origin) expressed in CHOK1 cells co-expressing G-alpha 15 assessed as inhibition of serotonin-induced calcium flux by Fluo-4 based FLIPR assay; format: functional, cell-based, CHO-K1
T3 sequence (P08908 whole entry): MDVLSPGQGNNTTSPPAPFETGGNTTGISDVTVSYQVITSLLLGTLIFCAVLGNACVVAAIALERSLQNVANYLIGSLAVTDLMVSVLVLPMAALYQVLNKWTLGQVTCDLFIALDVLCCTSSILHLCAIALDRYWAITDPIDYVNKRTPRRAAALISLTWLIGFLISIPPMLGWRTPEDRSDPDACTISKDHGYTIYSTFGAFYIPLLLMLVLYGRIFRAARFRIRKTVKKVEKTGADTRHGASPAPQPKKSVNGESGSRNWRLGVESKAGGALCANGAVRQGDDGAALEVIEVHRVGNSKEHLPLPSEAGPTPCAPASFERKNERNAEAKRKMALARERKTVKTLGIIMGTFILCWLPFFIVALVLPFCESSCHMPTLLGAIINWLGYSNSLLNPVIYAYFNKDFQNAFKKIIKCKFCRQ

[10] = Cmax in Sprague-Dawley rat plasma at 0.5 mg/kg, iv administered as single dose by LC-MS/MS analysis; format: ADME, organism-based; design: dose 0.5 mg/kg, route intravenous; outline: as §1
D(2) dopamine receptor [11] = biological target: T2, D(2) dopamine receptor; assay: Displacement of [3H]spiperone from recombinant human D2L receptor expressed in CHO cell membranes after 60 mins by scintillation counting method
[12] = Half life in Sprague-Dawley rat plasma at 0.5 mg/kg, iv administered as single dose by LC-MS/MS analysis; format: ADME, organism-based; outline: as §1
Rattus norvegicus = assay: Reversal of PCP-induced hyperlocomotion activity in ip dosed Sprague-Dawley rat pretreated for 10 mins followed by PCP challenge measured after […]; format: functional, organism-based
[13] = Cmax in Sprague-Dawley rat brain at 0.5 mg/kg, iv administered as single dose by LC-MS/MS analysis; format: ADME, organism-based; design: dose 0.5 mg/kg, route intravenous; outline: as §1
[14] = biological target: T4, 5-hydroxytryptamine receptor 2A (Homo sapiens, UniProt P28223); assay: Displacement of [3H]ketanserin from recombinant human 5-HT2A receptor expressed in HEK293 cell membranes after 60 mins by scintillation counting method
T4 sequence (P28223 whole entry): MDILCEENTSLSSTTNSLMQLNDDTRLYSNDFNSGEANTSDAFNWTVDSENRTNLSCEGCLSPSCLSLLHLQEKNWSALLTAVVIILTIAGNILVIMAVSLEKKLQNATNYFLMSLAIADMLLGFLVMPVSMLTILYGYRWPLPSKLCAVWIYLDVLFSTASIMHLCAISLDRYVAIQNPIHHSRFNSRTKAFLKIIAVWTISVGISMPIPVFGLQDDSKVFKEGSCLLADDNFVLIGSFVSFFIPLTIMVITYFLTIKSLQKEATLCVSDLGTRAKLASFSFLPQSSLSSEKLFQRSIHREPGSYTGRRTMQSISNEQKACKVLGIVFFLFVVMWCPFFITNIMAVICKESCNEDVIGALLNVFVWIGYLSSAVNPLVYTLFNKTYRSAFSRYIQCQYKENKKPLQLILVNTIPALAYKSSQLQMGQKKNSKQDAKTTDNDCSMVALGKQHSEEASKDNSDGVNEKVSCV

[15] = biological target: T3, 5-hydroxytryptamine receptor 1A; assay: Displacement of [3H]8-OH-DPAT from recombinant human 5-HT1A receptor expressed in HEK293 cell membranes after 60 mins by scintillation counting method
[16] = biological target: Voltage-gated inwardly rectifying potassium channel KCNH2 (Homo sapiens, UniProt Q12809)
Chain of Voltage-gated inwardly rectifying potassium channel KCNH2 (Q12809 whole entry): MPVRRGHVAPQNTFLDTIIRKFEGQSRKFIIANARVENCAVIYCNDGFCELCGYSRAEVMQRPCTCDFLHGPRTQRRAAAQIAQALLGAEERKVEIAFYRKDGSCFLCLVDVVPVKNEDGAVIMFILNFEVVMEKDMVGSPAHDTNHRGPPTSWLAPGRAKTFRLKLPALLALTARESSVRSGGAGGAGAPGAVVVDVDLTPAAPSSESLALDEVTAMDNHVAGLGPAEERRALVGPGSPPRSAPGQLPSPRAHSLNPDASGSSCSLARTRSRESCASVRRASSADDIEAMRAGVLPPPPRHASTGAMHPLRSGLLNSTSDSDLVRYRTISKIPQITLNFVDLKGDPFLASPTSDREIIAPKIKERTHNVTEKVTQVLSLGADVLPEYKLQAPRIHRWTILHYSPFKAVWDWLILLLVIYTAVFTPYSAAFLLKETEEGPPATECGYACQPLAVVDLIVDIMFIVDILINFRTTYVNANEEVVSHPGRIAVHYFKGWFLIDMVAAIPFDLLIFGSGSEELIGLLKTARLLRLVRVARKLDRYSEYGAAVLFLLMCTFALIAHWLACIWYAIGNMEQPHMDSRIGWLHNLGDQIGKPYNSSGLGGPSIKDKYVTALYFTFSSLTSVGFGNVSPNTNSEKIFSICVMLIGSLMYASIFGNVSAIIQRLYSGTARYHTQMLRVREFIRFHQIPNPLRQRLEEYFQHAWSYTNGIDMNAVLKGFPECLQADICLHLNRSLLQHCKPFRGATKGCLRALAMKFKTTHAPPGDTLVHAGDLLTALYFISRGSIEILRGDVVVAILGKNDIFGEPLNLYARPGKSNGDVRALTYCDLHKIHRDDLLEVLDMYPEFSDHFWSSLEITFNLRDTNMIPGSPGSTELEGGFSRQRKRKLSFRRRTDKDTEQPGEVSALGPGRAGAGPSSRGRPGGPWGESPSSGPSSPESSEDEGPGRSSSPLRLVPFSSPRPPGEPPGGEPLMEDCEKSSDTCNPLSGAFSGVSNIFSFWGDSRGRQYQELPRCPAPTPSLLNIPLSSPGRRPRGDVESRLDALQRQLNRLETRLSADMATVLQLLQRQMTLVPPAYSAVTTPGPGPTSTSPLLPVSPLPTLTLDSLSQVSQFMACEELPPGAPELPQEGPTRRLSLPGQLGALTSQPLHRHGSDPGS

[17] = biological target: T5, 5-hydroxytryptamine receptor 1A (Homo sapiens) (UniProt P08908); details: CHO-K1, 10 uM
T5 sequence (whole entry): T3 sequence (P08908 whole entry)

D(3) dopamine receptor [18] = biological target: T1, D(3) dopamine receptor; details: 10 uM
CHO = assay: Selectivity ratio of Ki for displacement of [3H]spiperone from recombinant human D2L receptor expressed in CHO cell membranes to Ki for displacement of [3H]methyl-spiperone from recombinant human D3 receptor expressed in CHO cell membranes
Outline: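 D2L binding: CHO membranes (16 µg protein) with 0.3 nM [3H]methyl-spiperone in 50 mM Tris-HCl pH 7.4, 120 mM NaCl, 10 mM MgCl2, 1 mM EDTA, with butaclamol for nonspecific binding. D3 binding: membranes (8 µg) with 0.3 nM [3H]methyl-spiperone in the same Tris buffer with 5 mM KCl, 5 mM MgCl2, 5 mM EDTA, with (+)butaclamol for nonspecific binding. Both run 60 min at 22 °C, then GF/B filtration. Ki by Cheng–Prusoff; ratio is D2 Ki/D3 Ki.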

[19] = AUC (0 to t) in Sprague-Dawley rat plasma at 0.5 mg/kg, iv administered as single dose by LC-MS/MS analysis; format: ADME, organism-based; outline: as §1
[20] = biological target: T4, 5-hydroxytryptamine receptor 2A; assay: Antagonistic activity at 5-HT2A receptor (unknown origin) expressed in CHOK1 cells co-expressing G-alpha 15 assessed as inhibition of serotonin-induced calcium flux by Fluo-4 based FLIPR assay; format: functional, cell-based, CHO-K1
[21] = Oral bioavailability in Sprague-Dawley rat brain at 2 mg/kg administered as single dose by LC-MS/MS analysis; format: ADME, organism-based; outline: as §1
[22] = Ratio of AUC (0 to t) in Sprague-Dawley rat brain to plasma at 2 mg/kg, po; format: ADME, organism-based; details: brain and plasma, read-out: Ratio AUC
Outline: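 Male Sprague-Dawley rats given the test compound once orally at 2.0 mg/kg. Vehicle was 5% DMSO, 10% Solutol HS 15 and 85% PBS. Heparinized blood sampled at 5, 15, 30 min and 1, 2, 4, 8, 24 h after dosing; brain concentrations also measured (ng/g). Ratio is brain AUC0-t over plasma AUC0-t.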

[23] = Cmax in Sprague-Dawley rat plasma at 2.0 mg/kg, po administered as single dose by LC-MS/MS analysis; format: ADME, organism-based; design: dose 2 mg/kg, route oral; outline: as §1

O=C(N[C@H]1CC[C@H](CCN2CCN(c3nsc4ccccc34)CC2)CC1)c1ccco1
CL/F [1]: 582 mL/min/kg
AUC(0-t) [2]: 884 ng·h/mL
Ki (D(3) dopamine receptor [3]): 0.13 nM
EC50 (D(2) dopamine receptor [4]): > 10 µM
AUC(0-t) [5]: 55 ng·h/mL
IC50 (D(3) dopamine receptor [6]): 1.39 nM
half-life [7]: 978 min
half-life [8]: 948 min
IC50 [9]: 46.1 nM
Cmax [10]: 135 ng/mL
Ki (D(2) dopamine receptor [11]): 2.9 nM
half-life [12]: 48 min
Activity (Rattus norvegicus): Dose-dependent effect
Cmax [13]: 259 ng/mL
Ki [14]: 0.23 nM
Ki [15]: 1.3 nM
IC50 [16]: 2110 nM
inhibition [17]: 115%
inhibition (D(3) dopamine receptor [18]): 98.6%
Ratio Ki (CHO): 22.3
AUC(0-t) [19]: 106 ng·h/mL
IC50 [20]: 31.8 nM
bioavailability [21]: 20.7%
Kp [22]: 16.1
Cmax [23]: 18.4 ng/mL

— ChEMBL document CHEMBL3872208, “Synthesis and pharmacological characterization of novel N-(trans-4-(2-(4-(benzo[d]isothiazol-3-yl)piperazin-1-yl)ethyl)cyclohexyl)amides as potential multireceptor atypical antipsychotics” (Eur J Med Chem, 2016)
